Screens as filed in PubChem BioAssay.
PfGluPho inh = PfG6PD (Plasmodium falciparum) enzyme inhibition. 350,000 tested, 0.78% active. inhibition, % at 20 µM. PfGluPho enzyme, NADPH resazurin-diaphorase fluorescence;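 active = inhibition reaching at least a set limit at 20 µM in the primary screen, cut at about 59% in these data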;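 also: 0% = DMSO wells with substrate and 100% = DMSO wells lacking glucose-6-phosphate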
HKDC1 inh = blocks human hexokinase HKDC1 activity; Q2TB90; recombinant HKDC1, G6PDH/diaphorase resazurin coupled fluorescence; inhibition, % at 20 µM; 340,000 tested, 0.16% active; AID 493160;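 active = inhibition above about 35% when tested at 20 µM, limit read from the data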;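 also: plate controls were DMSO wells with enzyme for no effect and DMSO wells lacking enzyme for full effect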
Target sequence (Q2TB90 whole entry, looked up): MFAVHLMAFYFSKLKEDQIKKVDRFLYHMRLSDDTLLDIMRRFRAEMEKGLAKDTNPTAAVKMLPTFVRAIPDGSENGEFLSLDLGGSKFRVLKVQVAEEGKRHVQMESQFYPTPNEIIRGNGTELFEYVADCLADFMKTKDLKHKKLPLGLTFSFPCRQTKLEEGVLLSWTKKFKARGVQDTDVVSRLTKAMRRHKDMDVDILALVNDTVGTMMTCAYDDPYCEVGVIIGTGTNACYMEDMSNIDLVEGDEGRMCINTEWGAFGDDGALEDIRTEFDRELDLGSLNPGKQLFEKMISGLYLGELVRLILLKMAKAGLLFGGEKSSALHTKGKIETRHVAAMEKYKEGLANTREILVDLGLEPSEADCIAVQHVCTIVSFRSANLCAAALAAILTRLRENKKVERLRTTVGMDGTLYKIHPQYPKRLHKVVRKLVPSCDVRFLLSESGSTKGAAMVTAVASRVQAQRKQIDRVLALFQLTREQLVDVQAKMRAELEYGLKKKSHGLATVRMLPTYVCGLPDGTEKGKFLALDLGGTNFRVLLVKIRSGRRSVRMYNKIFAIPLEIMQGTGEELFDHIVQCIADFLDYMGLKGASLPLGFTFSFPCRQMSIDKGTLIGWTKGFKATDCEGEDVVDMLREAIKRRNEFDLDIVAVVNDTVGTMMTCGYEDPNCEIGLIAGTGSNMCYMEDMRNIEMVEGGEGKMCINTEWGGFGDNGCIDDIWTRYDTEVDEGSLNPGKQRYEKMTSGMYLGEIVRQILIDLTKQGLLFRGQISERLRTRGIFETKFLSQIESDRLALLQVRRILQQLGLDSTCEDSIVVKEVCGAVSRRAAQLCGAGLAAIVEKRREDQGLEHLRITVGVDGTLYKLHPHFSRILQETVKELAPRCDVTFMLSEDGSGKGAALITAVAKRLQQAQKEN
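test system = in-house recombinant HK5 (HKDC1) enzyme | amount = HKDC1 at 5 µg/mL | control set = DMSO-enzyme wells negative, buffer-substituted wells positive | compound = one dose of 20 µM, 1% DMSO | schedule = reaction time 90 min, room temperature, protected from light | technique = resorufin fluorescence at 613 nm | reagent = glucose with 1 mM ATP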
G6PDH CS = counter-screen for G6PDH assay hits: L. mesenteroides G6PDH inhibition. Purified L. mesenteroides G6PDH, diaphorase/resazurin coupled fluorescence, 45 min. inhibition, % at 5 µM. 200,000 tested, 0.12% active. AID 1020; in the data active = inhibition above about 50%
TbHK1 inh = T. brucei hexokinase 1 inhibition. recombinant TbHK1, G6PDH-coupled NADH A340. inhibition, % at 10 µM. 220,000 tested, 0.11% active;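 active = inhibition of 50% or more in the single-dose primary screen; inactive = inhibition below 50%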
Diaphorase inh = inhibits diaphorase or chemically oxidizes, flagging diaphorase assay artifacts; inhibition, % at 20 µM; 190,000 tested, 0.69% active; diaphorase resazurin-to-resorufin fluorescence, NADH, 16 min; bacterial (C. kluyveri) enzyme, not human;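 active = primary screen inhibition at 20 µM above a set limit, cut at about 50% in these data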;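 also: plate controls were DMSO with full reaction for no effect and wells lacking NADH for full effect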
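controls = No-NADH positive control and DMSO neutral control | system = Clostridium kluyveri diaphorase enzyme | timing = reaction incubation of 16 min at room temperature | signal = resorufin fluorescence 544/590 nm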
PfG6PD confirm = confirmation of Plasmodium falciparum G6PD inhibitors. shares compounds with PfGluPho inh. inhibition, % at 20 µM. AID 504753. recombinant PfGluPho, NADPH-diaphorase-resazurin fluorescence. 2,400 tested, 34% active;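 active = inhibition of at least 50% at 20 µM in any single replicate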;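 also: 0% = DMSO with substrate and 100% = DMSO lacking glucose-6-phosphate substrate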
Diaph ctr 10uM = counter-screen for P. falciparum G6PD inhibitors: diaphorase inhibitors, oxidizers. shares compounds with PfGluPho inh. diaphorase-coupled resazurin reduction, fluorescence, NADPH 10 uM. inhibition, % at 20 µM. 820 tested, 39% active. AID 504862;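 active = average inhibition reaching 50% or more with the compound at 20 µM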;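 also: resorufin red fluorescence formed as diaphorase reduces resazurin using NADPH; 0% = DMSO with enzyme and 100% = DMSO without enzyme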
Diaphorase 30uM = counter-screen for P. falciparum G6PD inhibitors: diaphorase inhibitors, oxidizers | Diaphorase/resazurin coupled assay, resorufin fluorescence, 30 uM NADPH | 820 tested, 29% active | inhibition, % at 20 µM | AID 504863 | shares compounds with PfGluPho inh;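 active = inhibition averaging 50% or more, tested at 20 µM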;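 also: 0% = DMSO with enzyme and 100% = DMSO wells lacking diaphorase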
Starred values were filed as active, the others as inactive; . = no result given. Shown are actives, neighbours in structure and some others; about 1.3% of the full set was active somewhere.

SMILES | PfGluPho inh | HKDC1 inh | G6PDH CS | TbHK1 inh | Diaphorase inh | PfG6PD confirm | others
O=S(=O)(c1ccccc1)N1CCNc2ccccc21 | 23 | -1 | . | . | . | .
O=C(c1cccs1)n1nc(-c2cccnc2)nc1NCc1ccco1 | -10 | 14 | 5 | 5 | 24 | .
COc1cc(C(=O)Nc2cccc(S(=O)(=O)N3CCCC3)c2)cc(OC)c1C | 60* | 4 | . | -11 | . | -8
Clc1ccc(-c2nc3ccccn3c2CN2CCCCC2)cc1 | -5 | -4 | 0 | 3 | 8 | .
Cn1c(=N)n(CC(O)c2cccc3ccccc23)c2ccccc21 (centres undefined) | 80* | 0 | 5 | 8 | 10 | 62* | Diaph ctr 10uM=63*;Diaphorase 30uM=52*
Nc1ccc2nc(-c3ccccc3)c(-c3ccccc3)nc2c1 | 79* | 9 | . | . | . | -1
Cc1cc(C)nc(SCCN(C)C)n1 | -6 | -3 | 10 | -1 | 6 | .
COc1ccccc1N1C(=O)C=C(Sc2nc(C)cc(C)n2)C1=O | 79* | 1 | . | 2 | . | 87* | Diaph ctr 10uM=-4;Diaphorase 30uM=-15
Oc1ccccc1NCC(O)Cn1ccc2ccccc21 (centres undefined) | 66* | 23 | 40 | 2 | 25 | 28
CSc1ccccc1OCc1cc(C(=O)NC(C)Cn2cncn2)no1 (centres undefined) | -4 | -4 | . | . | . | .
CC(=O)N(c1cc(C)ccc1C)c1ccccc1[N+](=O)[O-] | -4 | -5 | . | . | . | .
Nc1cc(Cl)ccc1N1CCCCC1 | -4 | -7 | 11 | -1 | 20 | .
CCc1[nH]c(=S)c(C#N)c2c1CCCC2 | 66* | 2 | 2 | -6 | 18 | 41
Cc1cccc(C(=S)N2CCOCC2)n1 | -6 | -3 | . | . | . | .
COc1cc(C(=O)Nc2nc(C)c(Cc3ccc4c(c3)OCO4)s2)cc(OC)c1OC | 62* | -6 | 4 | -8 | 16 | 34
Cc1cc(C(=O)Nc2ccc(Cl)cc2)c(C)n1-c1ccccc1 | 98* | 3 | . | 3 | . | 11
COc1ccc(NC(=O)CS(=O)(=O)c2cn(CC(=O)N(C(C)C)C(C)C)c3ccccc23)c(OC)c1 | -4 | 1 | . | . | . | .
Cc1ccc(-c2cc(-c3ccc(C)o3)nc(N)c2C#N)cc1 | 60* | 11 | -2 | -6 | 22 | -19
O=C(COC(=O)c1ccccn1)c1ccc([N+](=O)[O-])cc1 | 63* | 5 | . | . | . | 41
N#Cc1ccc(Oc2cccc3cccnc23)c([N+](=O)[O-])c1 | 102* | 7 | . | . | . | 70* | Diaph ctr 10uM=64*;Diaphorase 30uM=43
COc1cc(S(=O)(=O)n2ccnc2)ccc1Br | 0 | 12 | 0 | 10 | 5 | .
Cc1ccc(C)c(NC(=O)C2CCCN(S(=O)(=O)c3ccc4[nH]c(=O)ccc4c3)C2)c1 (centres undefined) | 5 | -8 | . | . | . | .
COc1ccc(C(=O)Nc2nnc(S(=O)(=O)N3CCOCC3)s2)cc1 | 78* | 3 | . | . | . | 51* | Diaph ctr 10uM=39;Diaphorase 30uM=32
O=C(c1ccco1)N1CCN(C(=O)c2cnn(-c3ccc(F)cc3)c2-n2cccc2)CC1 | -17 | . | . | . | . | .
NC(=S)NN=Cc1cc(-c2cccc(N)c2)ccn1 | 69* | . | . | . | . | 36
SMILES | PfGluPho inh | HKDC1 inh | G6PDH CS | TbHK1 inh | Diaphorase inh | PfG6PD confirm | others
COc1ccc(CCn2c(NN)nc3c2c(=O)[nH]c(=O)n3C)cc1 | 103* | 3 | . | -10 | . | 88* | Diaph ctr 10uM=-6;Diaphorase 30uM=-2
O=c1ccsn1Cc1ccccc1 | 94* | 5 | 4 | 1 | 16 | 75* | Diaph ctr 10uM=-4;Diaphorase 30uM=-5
COc1ccc2nc3cc(Cl)ccc3c(C#N)c2c1 | 3 | -1 | . | -8 | . | .
CCOc1ccccc1/C=N/NC(=O)CNC(=O)c1ccc(S(=O)(=O)N2CCOCC2)cc1 | 17 | -14 | 0 | -4 | 16 | .
CC(C(=O)Nc1ccccc1C(F)(F)F)N1CCN(C)CC1 (centres undefined) | 5 | -4 | . | . | . | .
CCCc1[nH]nc2c1C(c1ccc(OC)c(Cn3nnc4ccccc43)c1)C(C#N)=C(N)O2 (centres undefined) | -19 | 2 | -1 | 0 | 20 | .
COC(=O)[C@H](CCSC)NC(=O)c1cc2c(cn1)[nH]c1ccccc12 | 80* | -14 | . | . | . | 57* | Diaph ctr 10uM=-10;Diaphorase 30uM=-7
CCC(CO)[n+]1c(C)cc(/C=C2\Sc3ccccc3N2Cc2ccccc2)cc1C (centres undefined) | 74* | 5 | -30 | 13 | 16 | 54* | Diaph ctr 10uM=24;Diaphorase 30uM=31
CN(C(=O)c1cc2n(n1)C(C(F)(F)F)CC(c1ccco1)N2)c1ccccc1 (centres undefined) | 94* | -6 | 5 | 4 | 7 | 66* | Diaph ctr 10uM=80*;Diaphorase 30uM=53*
Cc1ccnc(SCC(=O)NC2CCCCCC2)n1 | 5 | -1 | . | . | . | .
COc1cc(Br)c(C(=O)c2nccc3cc(OC)c(OC)cc23)cc1OC | 88* | 15 | . | . | . | -21
COc1cc(C=C2CN(C)C(=O)C2=O)ccc1O | 36 | . | . | . | . | .
CCCn1c(=N)n(CC(=O)c2ccc([N+](=O)[O-])cc2)c2ccccc21 | 73* | 3 | -6 | 2 | 4 | -22
O=C(COC(=O)[C@@H]1CCCN1S(=O)(=O)c1ccc(Cl)cc1)NC12CC3CC(CC(C3)C1)C2 | 12 | 9 | -1 | -6 | 21 | .
CCc1cc2cc(C(=O)Nc3ccc(F)cc3)sc2s1 | 6 | -10 | 1 | -7 | -5 | .
COC(=O)c1ccccc1Oc1ccc(NC(=O)C(C)(C)CCl)cc1 | 1 | -9 | -5 | -4 | 4 | .
O=[N+]([O-])c1cccc(-c2nc3ccc([N+](=O)[O-])cc3[nH]2)c1 | 108* | 1 | 4 | -10 | -6 | 72* | Diaph ctr 10uM=60*;Diaphorase 30uM=59*
S=C1SCN(Cc2ccco2)CN1Cc1ccco1 | 10 | 2 | . | 17 | . | .
Cc1csc(NC(=O)c2cc3c(s2)CCCC3)n1 | 62* | 5 | 12 | -20 | 9 | 9
COc1ccc(NC(=O)c2ccc(=O)[nH]c2)cc1S(=O)(=O)N1CCCCC1 | . | . | -6 | 30 | 8 | .
Nc1c(C(=O)NCc2cccnc2)sc(=S)n1-c1ccccc1 | 49 | -3 | 2 | -14 | -2 | 43
S=C(NCc1ccccc1)NNc1nc2ccccc2[nH]1 | 77* | 13 | -2 | 1 | 22 | 45
O=C(Oc1ccc(Br)cc1C(=S)N1CCOCC1)c1ccc([N+](=O)[O-])cc1[N+](=O)[O-] | 60* | -2 | . | . | . | 22
